ABCB6 inh 2 = ABCB6 transporter inhibitors, primary screen, K562-ABCB6 cells, flow cytometry, MLPCN library. fluorescence ratio to DMSO, % at 10 µM. 0.19% of 360,000 active. ATP-binding cassette sub-family B member 6 (Homo sapiens), Q9NP58. K562-ABCB6 porphyrin accumulation, 1 h; active compounds read low;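 active means fluorescence ratio to DMSO below 75%, the collection mean minus 3 SD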;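 further: signal is porphyrin accumulated inside mitochondria; 100% equals median channel fluorescence of DMSO control wells; lower ratio means ABCB6 inhibition with less porphyrin fluorescence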
iPSC survival up = enhancers of single-cell hiPSC survival, primary screen, ATPlite luminescence | 100% = ROCK inhibitor wells, 0% = DMSO | survival enhancement, % at 20 µM | 0.044% of 360,000 active; in the data active means survival enhancement above about 18%;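 further: cells exposed to compounds for 16 hours before the ATP read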
MC4R antagonist = MC4R antagonists of cAMP signaling, primary screen, cell-based, TR-FRET, antagonist arm of biased-ligand search. MC4R-expressing cells, MTII-stimulated cAMP, LANCE TR-FRET. 0.48% of 360,000 active. inhibition, % at 6.5 µM. AID 540295, 2011;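 active means inhibition above its plate's cutoff, the mean of tested wells on that plate plus 3 SD, cut at about 29% in these data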;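 further: 0% = Melanotan II alone and 100% = Melanotan II plus saturating MCL0020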
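Material: human MC4R-expressing U2OS cells. Probe or stimulus: Melanotan II challenge. Dosing: 6.5 µM single dose. Times: 30-min compound, 1-h challenge, 1-h detection, room temperature. Technique: TR-FRET with Eu-cAMP and labeled anti-cAMP, 671 nm. Replication: singlicate.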
TbMetRS inhib = T. brucei MetRS inhibitors, primary screen, biochemical, luminescence. AID 624268, 2012. methionyl-tRNA synthetase (Trypanosoma brucei brucei). purified T. brucei MetRS, ATP depletion, Kinase-Glo luminescence. inhibition, % at 11.9 µM. 0.4% of 360,000 active;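 active means inhibition above a per-plate cutoff of the control wells' mean inhibition plus 3 SD, cut at about 5.5% in these data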;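 further: 0% = DMSO wells median and 100% = median of wells with control inhibitor compound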
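technique = Kinase-Glo luminescence, ATP depletion format | system = purified MetRS (methionyl-tRNA synthetase) enzyme from Trypanosoma brucei | timing = 15 min preincubation, 2 h reaction, all 25 °C | evaluation = percent inhibition versus plate control medians | dosing = single dose, 11.9 µM final nominal, 0.9% final DMSO | also added = substrates ATP, L-methionine and bulk Escherichia coli tRNA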
MC4R barr agon = MC4R agonists recruiting beta-arrestin, primary screen, cell-based, luminescence, agonist arm of biased-ligand search; Melanocortin receptor 4 (Homo sapiens), P32245; U2OS MC4R beta-arrestin complementation; percent of melanotan II response, DMSO zero; activation, % at 8.9 µM; 0.98% of 360,000 active;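 active means activation above a per-plate cutoff, the mean activation of sample wells on that plate plus 3 SD, cut at about 8% in these data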
Exocytosis inh = LAMP-1 surface exposure blockers, TALL-104 cells – cell-based, flow cytometry, MLPCN library, primary screen | TALL-104 LAMP-1 surface exposure; cells stimulated with thapsigargin and PMA | inhibition, % at 10 µM | 0.66% of 360,000 active | AID 651702, 2012;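 active means inhibition above about 55%, limit read from the data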
MC4R barr conf = MC4R beta-arrestin agonists, retest, confirmation, cell-based, luminescence, U2OS | shares compounds with MC4R barr agon | U2OS MC4R beta-arrestin recruitment; scaled DMSO 0%, Melanotan II 100% | activation, % at 8.9 µM | 31% of 2,400 active | AID 602192, 2012;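 active means mean activation across replicates above the hit cutoff set in the earlier primary screen, cut at about 8% in these data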
MOR DOR agonist = agonists of MOR-DOR heterodimerization, counter-screen for MC4R biased agonist project, cell-based, luminescence; shares compounds with MC4R barr agon; U2OS PathHunter beta-arrestin, beta-gal luminescence; percent of deltorphin B response, DMSO zero; activation, % at 9.2 µM; 5.8% of 2,400 active; AID 602194, 2012;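 active means mean activation across replicates exceeds the hit threshold derived in the earlier primary screen, cut at about 18% in these data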;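 further: 100% = deltorphin B at 0.9 µM final and 0% = DMSO alone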
Target sequence (P35372 whole entry, looked up): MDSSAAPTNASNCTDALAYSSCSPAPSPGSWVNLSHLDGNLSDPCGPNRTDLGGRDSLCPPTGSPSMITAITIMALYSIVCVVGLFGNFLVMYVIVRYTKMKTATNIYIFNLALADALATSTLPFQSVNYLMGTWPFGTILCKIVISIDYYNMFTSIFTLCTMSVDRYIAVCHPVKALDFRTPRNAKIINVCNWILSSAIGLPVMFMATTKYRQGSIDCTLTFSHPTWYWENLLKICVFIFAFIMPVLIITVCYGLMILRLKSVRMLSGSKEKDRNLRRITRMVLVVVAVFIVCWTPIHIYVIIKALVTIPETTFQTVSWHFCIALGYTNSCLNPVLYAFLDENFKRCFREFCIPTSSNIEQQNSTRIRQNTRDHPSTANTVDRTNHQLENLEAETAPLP
Target sequence (P41143 whole entry, looked up): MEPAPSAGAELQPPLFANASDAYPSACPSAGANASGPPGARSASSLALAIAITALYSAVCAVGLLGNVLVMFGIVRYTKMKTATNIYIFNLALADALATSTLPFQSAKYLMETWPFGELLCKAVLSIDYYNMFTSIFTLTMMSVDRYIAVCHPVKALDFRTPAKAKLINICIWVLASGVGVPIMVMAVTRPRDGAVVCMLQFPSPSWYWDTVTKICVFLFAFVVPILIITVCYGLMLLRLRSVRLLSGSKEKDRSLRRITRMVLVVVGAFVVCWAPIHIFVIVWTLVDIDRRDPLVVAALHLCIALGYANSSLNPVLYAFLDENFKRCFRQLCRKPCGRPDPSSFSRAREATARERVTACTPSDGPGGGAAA
Numbers without * were called inactive; u = inconclusive; x = no result given. Rows were chosen to be rich in hits. Some 2.6% of all compounds tested hit in one or more screens of this group.

SMILES | ABCB6 inh 2 | iPSC survival up | MC4R antagonist | TbMetRS inhib | MC4R barr agon | Exocytosis inh | MC4R barr conf | MOR DOR agonist
CCOc1ccc(-c2cc(NC(=O)Cn3ncc4c3-c3ccccc3OC4)on2)cc1OCC | 99 | 0 | 8 | 0 | 16* | -2 | 3 | 8
COC(=O)c1c(NC(=O)c2cccc([N+](=O)[O-])c2)sc(C(N)=O)c1C | 103 | -2 | -10 | -1 | 12* | u | 7 | 3
CCN(c1ccc(Cl)cc1)S(=O)(=O)c1nnc(NC(=O)C(C)C)s1 | 98 | 0 | -4 | -2 | 10* | -4 | 1 | 6
Cc1cc(-n2c(C)cc(C(=O)CSc3nnnn3-c3ccc(Cl)cc3)c2C)no1 | 96 | -1 | 7 | 0 | 20* | -1 | 2 | 4
Nc1cccc(-n2nnnc2CN2CCOCC2)c1 | 101 | 2 | 11 | 0 | -2 | -2 | x | x
O=C(CSc1ccccc1)Nc1ccc(C(=O)Nc2ccc(O)cc2)cc1 | 101 | 0 | 5 | 0 | 28* | -4 | 15* | 5
COc1ccc(NC(=O)Cc2c(SC)c3ccccc3n2Cc2ccccc2)cc1 | 104 | 2 | 9 | 0 | 24* | -3 | 2 | 10
c1ccc(CN2CCc3[nH]c4ccccc4c3C2)cc1 | 110 | -1 | -6 | 0 | -1 | -6 | x | x
O=C1CC(c2cc(Br)ccc2F)c2cc3c(cc2N1)CCC3 (centres undefined) | 97 | -3 | -22 | 0 | 16* | 4 | 3 | 4
CN1CCN(C(=O)C2=C[C@H](c3ccc(C(F)(F)F)cc3)C[C@H](OCc3ccc(CO)cc3)O2)CC1 | 98 | -2 | 7 | 0 | 0 | -4 | x | x
CCOC(=O)c1cnc(N2CCN(c3ccccc3)CC2)[nH]c1=O | 96 | 0 | 1 | -1 | 0 | 1 | x | x
O=C(CCc1nc2ccccc2c(=O)[nH]1)OCc1ccc(-c2ccccc2)cc1 | 96 | -2 | -6 | 0 | 18* | 6 | 3 | 6
CSc1cc(-c2ccccc2)n(C)c(=O)c1C#N | 102 | 0 | -4 | -1 | 12* | -1 | 1 | 3
CCC1CCCCN1CCCNC(=O)C1CCN(c2nnc(-n3cccc3)s2)CC1 (centres undefined) | 86 | -1 | -2 | 0 | -1 | 7 | x | x
COCCn1c(-c2ccc(OC)cc2)cnc1N | 94 | -1 | 0 | -1 | -2 | -2 | x | x
CCCCn1nnc(NC(=O)c2sc3cc(Cl)ccc3c2Cl)n1 | 118 | 1 | 4 | -1 | 0 | 5 | x | x
O=C(CSC1CC(=O)N(c2ccc(C(=O)O)cc2)C1=O)Nc1ccc(Cl)cc1 (centres undefined) | 94 | 2 | 0 | 0 | 1 | -2 | x | x
CCCN1C(=O)c2ccccc2NC1c1ccc(O)c(OCC)c1 (centres undefined) | 95 | 0 | 3 | 0 | -1 | -14 | x | x
CCOC(=O)C1(CCOc2ccccc2)CCN(Cc2ccc3nonc3c2)CC1 | 94 | 0 | 7 | 0 | 0 | 4 | x | x
COC(=O)c1ccc(C23CC4(C2)[C@H](CN(Cc2ccc(C(F)(F)F)cc2)[C@@H]4c2ccccc2)C3c2ccccc2)cc1 (some centres undefined) | 99 | -1 | 5 | 0 | 1 | 22 | x | x
